Measurements taken from ChEMBL document CHEMBL2424592, “Epothilone D and its 9-Methyl analogues: combinatorial syntheses, conformation, and biological activities” (Eur J Med Chem, 2013).

How the values were obtained:
MCF7 = experiment: Cytotoxicity against human MCF7 cells after 72 hrs; assay type: functional, cell-based; settings: MCF7, 72 h
Tubulin (Homo sapiens) = Tubulin (Homo sapiens) (UniProt P68371+Q9H4B7+P0DPH7+P68366+Q13509+Q71U36+P04350+Q3ZCM7+P07437+P68363+Q9BQE3+Q6PEY2+Q13885+Q9BVA1+Q9BUF5); experiment: Inhibition of tubulin polymerization (unknown origin) at 5 uM; assay type: protein-complex assay
Outline: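 Tubulin came from fresh animal brain (species not given), homogenized in cold MES buffer and purified through repeated cold (4 °C) and warm 105,000 g centrifugation cycles, then diluted to 2 mg/mL in MES. Cold tubulin was mixed with ATPNa2 (40 mmol/L stock) and compound. Polymerization was followed as OD350 every 3 min at 37 °C for 30 min.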

[1] = Cytotoxicity against human MCF7/ADR cells after 72 hrs; assay type: functional, cell-based; settings: NCI/ADR-RES

| SMILES | IC50 (MCF7) [µM] | inhibition (Tubulin (Homo sapiens)) [%] | IC50 [1] [µM] |
| --- | --- | --- | --- |
| C/C1=C/C[C@@H](/C(C)=C/c2csc(C)n2)OC(=O)C[C@H](O)C(C)(C)C(=O)[C@H](C)[C@@H](O)[C@@H](C)[C@@H](C)CC1 | 35.4 | 8.5 | – |
| C/C1=C\C[C@@H](/C(C)=C/c2csc(C)n2)OC(=O)C[C@H](O)C(C)(C)C(=O)[C@H](C)[C@@H](O)[C@@H](C)[C@@H](C)CC1 | 93.4 | – | > 100 |
| C/C1=C\C[C@@H](/C(C)=C/c2csc(C)n2)OC(=O)C[C@H](O)C(C)(C)C(=O)[C@H](C)[C@@H](O)[C@@H](C)[C@H](C)CC1 | 7.7 | – | 7.3 |
| C/C1=C/C[C@@H](/C(C)=C/c2csc(C)n2)OC(=O)C[C@H](O)C(C)(C)C(=O)[C@H](C)[C@@H](O)[C@@H](C)[C@H](C)CC1 | 0.99 | 15.7 | 0.51 |
| C/C1=C/C[C@@H](/C(C)=C/c2csc(C)n2)OC(=O)C[C@H](O)C(C)(C)C(=O)[C@H](C)[C@@H](O)[C@@H](C)CCC1 [EPOTHILONE D] | 0.014 | 43.3 | 0.01 |
